PubChem BioAssay AID493019 (Circadian Research, Kay Laboratory, University of …, 2011)

Key:
[1] = circadian period lengthening and CKI inhibition, late-stage follow-up, mechanism study for circadian clock modulator project, cell-based, U2OS Bmal1-dLuc, CKIdelta, CKIalpha, ERK2, CDK7 (AID 493019); conditions: U2OS Bmal1-dLuc circadian period lengthening, luminescence; for EC (10 h period change): measured here: 10 h period lengthening; for EC (15 h period change): measured here: 15 h period lengthening
Procedure, shortened: (§1)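 System: U2OS osteosarcoma cells carrying Bmal1-dLuc reporter, plus in vitro kinases / Also added: ATP at 5 µM final in kinase reactions / Compound dosing: 10-point dilutions for period assay / Times: reporter 5 days, kinases 3 h, 30 °C / Detection: luciferase luminescence every 100 min, Kinase-Glo residual-ATP luminescence for kinases / Read-out: Period-lengthening concentrations and kinase IC50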

[2] = biological target: Casein kinase I isoform alpha (Homo sapiens) (UniProt P48729); test: as above; conditions: U2OS Bmal1-dLuc circadian period lengthening, luminescence; for IC50: measured here: CKIalpha in vitro kinase
Procedure, shortened: as §1

[3] = biological target: Casein kinase I isoform delta (Homo sapiens) (UniProt P48730); test: as above; conditions: U2OS Bmal1-dLuc circadian period lengthening, luminescence; for IC50: measured here: CKIdelta in vitro kinase
Procedure, shortened: as §1

[4] = biological target: Cyclin-dependent kinase 7 (Homo sapiens) (UniProt P50613); test: as above; conditions: U2OS Bmal1-dLuc circadian period lengthening, luminescence; measured here: CDK7 in vitro kinase
Procedure, shortened: as §1

[5] = biological target: Mitogen-activated protein kinase 1 (Homo sapiens) (UniProt P28482); test: as above; conditions: U2OS Bmal1-dLuc circadian period lengthening, luminescence; measured here: ERK2 in vitro kinase
Procedure, shortened: as §1

[6] = test system: U2OS Bmal1-dLuc circadian period lengthening, luminescence; test: as above
Procedure, shortened: as §1

Structure (SMILES)	EC (10 h period change) [1] [µM]	EC (15 h period change) [1] [µM]	EC50 ([2]; measured here: CKIalpha cell PER1 degradation) [µM]	IC50 [2] [µM]	EC50 ([3]; measured here: CKIdelta cell PER1 degradation) [µM]	IC50 [3] [µM]	IC50 [4] [µM]	IC50 [5] [µM]	EC (5 h period change) [6] [nM]
CC(C)n1cnc2c(NCc3cccc(C(F)(F)F)c3)ncnc21	5.7	13	9.2	5.6	9.7	8.8	29	52	1500
CC(C)n1cnc2c(NCc3ccccc3)ncnc21	17	38		23		21	29	160	4400
